One may read the pIC50 as the IC50 on a negative log10 scale, so that one unit is a factor of ten. Usually inhibition stands for the share of the control response that was lost under treatment.

Assay [1] concerns the target PI3-kinase p110-delta/p85-alpha (Homo sapiens, UniProt O00329). As to the kind of experiment: Inhibition of N-terminal His6-tagged human recombinant full length PI3Kdelta co-expressed with human recombinant full length P85alpha in baculovirus infected Sf21 cells using PIP2 peptide as substrate incubated for 2 hrs in presence ATP by ADP-Glo Kinase Assay. Put shortly:
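ADP-Glo reagent 1 for 40 min, then reagent 2 with 60 min equilibration. IC50 from inhibition curves; average of at least two runs.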
Background: In ADP-Glo the light output rises with the ADP produced.

A further assay addresses PI3K p110 beta/p85 alpha (Homo sapiens, UniProt P42338). Put plainly: Inhibition of N-terminal His6-tagged human recombinant full length PI3Kbeta co-expressed with human recombinant full length P85alpha in baculovirus infected Sf21 cells using PIP2 peptide as substrate incubated for 1 hr in presence ATP by ADP-Glo Kinase Assay. Put shortly: (§1)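 ADP-Glo reagent 1 for 40 min, then reagent 2 with 60 min equilibration before reading. IC50 taken from inhibition curves; average of at least two runs.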

Assay [2] has as its target Phosphatidylinositol 4,5-bisphosphate 3-kinase catalytic subunit gamma isoform (Homo sapiens, UniProt P48736). As to the kind of experiment: Inhibition of GST-tagged human recombinant PI3Kgamma catalytic domain (468 to 1203 residues) expressed in insect cells using PIP2 peptide as substrate incubated for 1 hr in presence ATP by ADP-Glo Kinase Assay. The procedure, abridged:
as §1

For another assay, the system named is NCI-H460. Put plainly: Antiproliferative activity against human NCI-H460 cells harboring PIK3CA mutation assessed as reduction in cell viability after 3 days by CellTiter-Glo luminescence assay. To be noted: NCI-H460, 72 h. Format: functional, cell-based. Put shortly: (§2)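 ATCC lines, 10% FBS: T47D, H1975, H460 in RPMI1640; U87MG in DMEM; A549 in F12K. Seeded 3×10^3 per well the day before, exposed to 3-fold serial dilutions or DMSO for 3 days at 37 °C, 5% CO2; CellTiter-Glo luminescence.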

In assay [3] the target is PI3-kinase p110-alpha/p85-alpha (Homo sapiens, UniProt P42336). Put plainly: Inhibition of His-tagged human full length PI3Kalpha coexpressed with p85 alpha in baculovirus expression system using PIP2 peptide as substrate incubated for 1 hr in presence ATP by Kinase-Glo assay.
Assay [4] concerns the target Serine/threonine-protein kinase mTOR (Homo sapiens, UniProt P42345). Put plainly: Inhibition of N-terminal FLAG-tagged human recombinant mTOR (1362 to end residues) using ULight-4E-BP1 (Thr37/46) peptide as substrate incubated for 1 hr in presence of ATP by Lance Ultra assay. Put shortly:
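ULight-4E-BP1 (Thr37/46) peptide with 13 µM ATP; 1 h at room temperature. Stopped with EDTA quench buffer plus Eu-anti-phospho-4E-BP1, 15 min shake and 60 min equilibration, TR-FRET read. IC50 from inhibition curves; average of at least two runs.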

The subject of the next assay is A549. Put plainly: Antiproliferative activity against human A549 cells assessed as reduction in cell viability after 3 days by CellTiter-Glo luminescence assay. Format: functional, cell-based. To be noted: A549, 72 h. The procedure, abridged:
as §2
(In general: In ATP-based viability assays light output follows the ATP content of the culture.)

A further assay concerns NCI-H1975. As to the kind of experiment: Antiproliferative activity against human NCI-H1975 cells harboring PIK3CA mutation assessed as reduction in cell viability after 3 days by CellTiter-Glo luminescence assay. Format: functional, cell-based. To be noted: NCI-H1975, 72 h. The procedure, abridged: as §2
A further assay concerns T47D. Put plainly: Antiproliferative activity against human T47D cells harboring PIK3CA mutation assessed as reduction in cell viability after 3 days by CellTiter-Glo luminescence assay. Format: functional, cell-based. To be noted: 72 h. Put shortly:
as §2

The subject of a further assay is U-87 MG. As to the kind of experiment: Antiproliferative activity against human U87MG cells harboring PTEN deletion assessed as reduction in cell viability after 3 days by CellTiter-Glo luminescence assay. In kind it is functional, cell-based, U-87MG ATCC. The note with it: 72 h. The procedure, abridged:
as §2

Assay [5] concerns the target Phosphatidylinositol 4,5-bisphosphate 3-kinase catalytic subunit alpha isoform (Homo sapiens) (UniProt P42336). Put plainly: Inhibition of PI3Kalpha in human T47D cells assessed as inhibition of insulin-stimulated Akt phosphorylation at Ser473 residue at 3 uM preincubated for 2 hrs followed by incubation with insulin for 2 hrs by western blot analysis relative to control. Format: cell-based. The note with it: time 4.0 hrs. The procedure, abridged: (§3)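 T47D cells given compound at 37 °C for 2 h, then stimulated with 1 µg/mL insulin for 2 h; lysed in RIPA with protease/phosphatase inhibitors and 1 mM PMSF; BCA-normalised SDS-PAGE, PVDF blot probed overnight at 4 °C for total Akt and pAkt Ser473, infrared secondary detection.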
(In general: In western blotting, separated proteins are transferred to a membrane and probed.)

The target is the same in assay [6]. As to the kind of experiment: Inhibition of PI3Kalpha in human T47D cells assessed as inhibition of insulin-stimulated Akt phosphorylation at Ser473 residue at 0.1 uM preincubated for 2 hrs followed by incubation with insulin for 2 hrs by western blot analysis relative to control. In kind it is cell-based. To be noted: time 4.0 hrs. The procedure, abridged:
as §3

The target is the same in assay [7]. Put plainly: Inhibition of PI3Kalpha in human T47D cells assessed as inhibition of insulin-stimulated Akt phosphorylation at Ser473 residue at 0.3 uM preincubated for 2 hrs followed by incubation with insulin for 2 hrs by western blot analysis relative to control. To be noted: time 4.0 hrs. In kind it is cell-based. The procedure, abridged:
as §3

Assay [8] shares this target. Put plainly: Inhibition of PI3Kalpha in human T47D cells assessed as inhibition of insulin-stimulated Akt phosphorylation at Ser473 residue at 1 uM preincubated for 2 hrs followed by incubation with insulin for 2 hrs by western blot analysis relative to control. In kind it is cell-based. The note with it: time 4.0 hrs. The procedure, abridged: as §3

pIC50: −log10 of the molar value.

Sequence of Phosphatidylinositol 4,5-bisphosphate 3-kinase catalytic subunit gamma isoform (P48736 whole entry, the tested form may be a part, canonical isoform): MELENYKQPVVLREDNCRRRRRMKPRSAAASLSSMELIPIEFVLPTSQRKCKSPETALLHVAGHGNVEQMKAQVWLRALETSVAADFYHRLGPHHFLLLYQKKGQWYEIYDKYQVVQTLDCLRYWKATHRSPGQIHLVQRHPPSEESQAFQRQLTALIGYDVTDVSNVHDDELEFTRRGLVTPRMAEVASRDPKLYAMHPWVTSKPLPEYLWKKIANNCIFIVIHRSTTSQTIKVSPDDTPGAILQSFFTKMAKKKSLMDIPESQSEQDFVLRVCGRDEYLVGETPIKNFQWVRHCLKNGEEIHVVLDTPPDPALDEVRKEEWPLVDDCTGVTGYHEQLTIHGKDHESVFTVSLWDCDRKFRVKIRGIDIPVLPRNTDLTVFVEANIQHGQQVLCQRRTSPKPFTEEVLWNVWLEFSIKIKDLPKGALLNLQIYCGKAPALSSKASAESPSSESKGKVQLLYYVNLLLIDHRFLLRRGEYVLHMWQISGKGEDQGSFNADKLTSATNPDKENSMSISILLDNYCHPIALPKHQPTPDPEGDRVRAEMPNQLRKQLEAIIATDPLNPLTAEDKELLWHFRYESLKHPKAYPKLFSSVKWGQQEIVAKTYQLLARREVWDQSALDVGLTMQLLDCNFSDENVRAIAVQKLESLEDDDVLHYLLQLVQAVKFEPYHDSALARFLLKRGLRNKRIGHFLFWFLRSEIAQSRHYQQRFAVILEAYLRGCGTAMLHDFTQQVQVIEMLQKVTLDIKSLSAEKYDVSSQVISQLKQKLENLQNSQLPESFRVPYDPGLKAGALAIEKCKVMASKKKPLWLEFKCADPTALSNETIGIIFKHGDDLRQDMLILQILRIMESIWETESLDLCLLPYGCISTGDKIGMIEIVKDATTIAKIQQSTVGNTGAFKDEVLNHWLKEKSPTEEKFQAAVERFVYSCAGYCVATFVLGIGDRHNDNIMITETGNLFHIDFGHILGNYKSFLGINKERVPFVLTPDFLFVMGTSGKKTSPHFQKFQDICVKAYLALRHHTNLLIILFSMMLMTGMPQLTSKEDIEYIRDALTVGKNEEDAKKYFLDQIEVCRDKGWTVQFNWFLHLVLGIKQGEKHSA
Sequence of Phosphatidylinositol 4,5-bisphosphate 3-kinase catalytic subunit alpha isoform (Homo sapiens) (P42336 whole entry, canonical isoform): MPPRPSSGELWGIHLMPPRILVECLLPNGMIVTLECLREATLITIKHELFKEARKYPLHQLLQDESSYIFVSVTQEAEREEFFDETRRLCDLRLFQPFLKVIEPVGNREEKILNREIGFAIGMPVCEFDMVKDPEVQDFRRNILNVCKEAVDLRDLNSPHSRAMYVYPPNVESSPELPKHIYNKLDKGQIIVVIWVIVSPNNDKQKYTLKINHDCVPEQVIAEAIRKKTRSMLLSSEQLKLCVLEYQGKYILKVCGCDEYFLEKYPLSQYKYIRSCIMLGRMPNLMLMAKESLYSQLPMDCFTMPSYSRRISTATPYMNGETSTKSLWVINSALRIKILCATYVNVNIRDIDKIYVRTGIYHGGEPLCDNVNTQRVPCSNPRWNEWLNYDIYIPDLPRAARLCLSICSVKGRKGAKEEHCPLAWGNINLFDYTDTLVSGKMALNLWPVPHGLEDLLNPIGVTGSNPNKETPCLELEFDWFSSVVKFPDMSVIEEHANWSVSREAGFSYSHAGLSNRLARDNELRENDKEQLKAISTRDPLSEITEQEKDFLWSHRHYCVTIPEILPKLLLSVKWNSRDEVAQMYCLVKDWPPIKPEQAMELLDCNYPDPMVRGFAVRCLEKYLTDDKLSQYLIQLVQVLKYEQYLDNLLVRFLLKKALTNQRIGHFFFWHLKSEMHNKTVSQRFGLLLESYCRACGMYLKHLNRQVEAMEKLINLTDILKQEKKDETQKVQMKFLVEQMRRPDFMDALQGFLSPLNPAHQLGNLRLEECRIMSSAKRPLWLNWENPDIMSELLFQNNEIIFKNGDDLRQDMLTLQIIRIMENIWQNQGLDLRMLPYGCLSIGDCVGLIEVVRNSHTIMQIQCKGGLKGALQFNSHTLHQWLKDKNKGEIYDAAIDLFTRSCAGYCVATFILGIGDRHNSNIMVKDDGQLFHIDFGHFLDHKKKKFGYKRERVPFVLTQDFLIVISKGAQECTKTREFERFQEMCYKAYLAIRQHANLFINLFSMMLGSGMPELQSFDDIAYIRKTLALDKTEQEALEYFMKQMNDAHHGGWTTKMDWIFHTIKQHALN
Sequence of PI3-kinase p110-delta/p85-alpha (P27986 whole entry): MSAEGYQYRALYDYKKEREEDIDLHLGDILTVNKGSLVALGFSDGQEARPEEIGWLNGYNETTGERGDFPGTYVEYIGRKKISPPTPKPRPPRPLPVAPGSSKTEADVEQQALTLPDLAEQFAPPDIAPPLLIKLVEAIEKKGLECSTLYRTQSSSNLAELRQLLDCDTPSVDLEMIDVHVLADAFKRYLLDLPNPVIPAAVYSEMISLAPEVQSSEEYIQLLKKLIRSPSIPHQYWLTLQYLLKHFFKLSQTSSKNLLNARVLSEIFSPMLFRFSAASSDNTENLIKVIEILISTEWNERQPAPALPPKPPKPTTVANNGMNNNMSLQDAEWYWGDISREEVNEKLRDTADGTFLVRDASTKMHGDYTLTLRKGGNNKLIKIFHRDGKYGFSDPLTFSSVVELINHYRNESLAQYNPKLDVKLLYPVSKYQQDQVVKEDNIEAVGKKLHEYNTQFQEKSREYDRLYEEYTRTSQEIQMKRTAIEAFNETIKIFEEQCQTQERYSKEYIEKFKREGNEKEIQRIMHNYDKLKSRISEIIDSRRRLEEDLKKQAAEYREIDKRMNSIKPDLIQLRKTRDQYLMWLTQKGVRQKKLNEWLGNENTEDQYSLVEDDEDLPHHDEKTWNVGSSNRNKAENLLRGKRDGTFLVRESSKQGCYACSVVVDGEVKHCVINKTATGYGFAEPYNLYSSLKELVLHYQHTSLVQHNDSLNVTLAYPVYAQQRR
Sequence of PI3-kinase p110-delta/p85-alpha (O00329 whole entry): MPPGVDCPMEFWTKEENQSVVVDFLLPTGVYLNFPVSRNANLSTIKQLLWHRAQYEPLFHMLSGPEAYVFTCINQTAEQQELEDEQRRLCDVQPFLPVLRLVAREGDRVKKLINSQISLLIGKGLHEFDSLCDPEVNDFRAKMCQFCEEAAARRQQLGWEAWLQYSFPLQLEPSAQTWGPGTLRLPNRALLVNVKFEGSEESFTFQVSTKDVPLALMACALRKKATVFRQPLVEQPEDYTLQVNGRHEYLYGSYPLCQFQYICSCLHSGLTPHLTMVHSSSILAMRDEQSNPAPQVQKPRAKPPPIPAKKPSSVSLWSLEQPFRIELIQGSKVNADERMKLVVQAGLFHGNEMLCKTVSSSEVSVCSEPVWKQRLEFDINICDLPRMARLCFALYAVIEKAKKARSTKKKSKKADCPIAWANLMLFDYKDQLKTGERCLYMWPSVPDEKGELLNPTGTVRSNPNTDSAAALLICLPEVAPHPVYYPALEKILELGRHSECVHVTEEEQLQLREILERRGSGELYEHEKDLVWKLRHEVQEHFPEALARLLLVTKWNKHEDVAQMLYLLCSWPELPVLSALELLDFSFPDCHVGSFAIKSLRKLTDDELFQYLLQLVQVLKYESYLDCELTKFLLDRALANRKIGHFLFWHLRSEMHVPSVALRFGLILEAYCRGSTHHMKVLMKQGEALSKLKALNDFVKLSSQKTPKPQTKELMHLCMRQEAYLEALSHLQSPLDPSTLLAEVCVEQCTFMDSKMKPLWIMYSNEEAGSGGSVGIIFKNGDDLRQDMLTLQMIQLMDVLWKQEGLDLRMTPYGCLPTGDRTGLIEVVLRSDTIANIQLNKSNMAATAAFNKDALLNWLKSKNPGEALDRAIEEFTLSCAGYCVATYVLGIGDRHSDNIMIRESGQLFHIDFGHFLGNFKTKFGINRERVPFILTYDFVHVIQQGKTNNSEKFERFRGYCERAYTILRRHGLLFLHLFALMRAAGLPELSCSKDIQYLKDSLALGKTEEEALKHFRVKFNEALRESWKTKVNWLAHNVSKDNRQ
Sequence of PI3-kinase p110-alpha/p85-alpha (P27986 whole entry): as the sequence (P27986 whole entry) above
Sequence of PI3-kinase p110-alpha/p85-alpha (P42336 whole entry): as the sequence (P42336 whole entry, canonical isoform) above

`N#Cc1c(N2CCOCC2)sc(-c2nc[nH]n2)c1-c1ccc(NC(=O)N/N=C/c2ccccn2)cc1`: the pIC50 in assay [1] is 7.31; on PI3K p110 beta/p85 alpha, 7.28; in assay [2] it was 6.56; in the assay with NCI-H460, 5.57; in assay [3] it was 8.19; in [4] it was 6.38. Also, the pIC50 in the assay with A549 is 4.73; in the assay on NCI-H1975, 4.95; with T47D, 5.67; in the assay with U-87 MG it was 4.65.
For `N#Cc1c(N2CCOCC2)sc(-c2nc[nH]n2)c1-c1ccc(NC(=O)N/N=C/c2c(Cl)cccc2Cl)cc1`, the pIC50 in assay [3] was 6.49.
On the same count and under the same terms, the value for `N#Cc1ccc(NC(=O)Nc2ccc(-c3c(-c4nc[nH]n4)sc(N4CCOCC4)c3C#N)cc2)cc1` was 6.54; that for `Cc1cccc(C)c1NC(=O)Nc1ccc(-c2c(-c3nc[nH]n3)sc(N3CCOCC3)c2C#N)cc1` was 6.46.
Still for that read-out and setting: then `N#Cc1c(N2CCOCC2)sc(-c2nc[nH]n2)c1-c1ccc(NC(=O)N/N=C/c2ccc(F)cc2)cc1`, with 7.12.
As to `N#Cc1c(N2CCOCC2)sc(-c2nc[nH]n2)c1-c1ccc(NC(=O)N/N=C/c2ccco2)cc1`, the negative logarithm of the IC50 (pIC50) in [1] is 7.13; at PI3K p110 beta/p85 alpha, 7.13; in [2], 6.69; in the assay with NCI-H460, 5.91; in assay [3], 7.88; in [4], 6.22. The negative logarithm of the IC50 (pIC50) in the assay on A549 was 4.71; in the assay with NCI-H1975, 4.89; with T47D, 5.57; with U-87 MG, 4.91.
Compound `Cc1cc(/C=N/NC(=O)Nc2ccc(-c3c(-c4nc[nH]n4)sc(N4CCOCC4)c3C#N)cc2)cc(C)c1O` showed a pIC50 in [3] of 7.69.
The same measure, in the same setting: then `N#Cc1c(N2CCOCC2)sc(-c2nc[nH]n2)c1-c1ccc(NC(=O)N/N=C/c2ccc(O)c(O)c2)cc1`, with 7.66; and `N#Cc1c(N2CCOCC2)sc(-c2nc[nH]n2)c1-c1ccc(NC(=O)N/N=C/c2ccc[nH]2)cc1`, with 8.03; and `N#Cc1c(N2CCOCC2)sc(-c2nc[nH]n2)c1-c1ccc(NC(=O)Nc2cccc(F)c2)cc1`, with 6.82.
Take `Cc1ccc(NC(=O)Nc2ccc(-c3c(-c4nc[nH]n4)sc(N4CCOCC4)c3C#N)cc2)cc1`: in assay [3], the pIC50 was 7.02.
Regarding `N#Cc1c(N2CCOCC2)sc(-c2nc[nH]n2)c1-c1ccc(NC(=O)N/N=C/c2cccc(O)c2)cc1`, the negative-log IC50 (pIC50) in assay [1] was 7.14; at PI3K p110 beta/p85 alpha it was 7.37; in [2], 6.36; in the assay with NCI-H460, 5.86; in assay [3] it was 7.75; in [4] it was 6.31. Further, the negative-log IC50 (pIC50) is 4.90 with A549, 5.01 in the assay with NCI-H1975, 5.65 in the assay with T47D and 4.89 in the assay on U-87 MG.
For the compound `N#Cc1c(N2CCOCC2)sc(-c2nc[nH]n2)c1-c1ccc(NC(=O)Nc2ccc(F)cc2)cc1`, the negative logarithm of the IC50 (pIC50) in [1] was 6.62; at PI3K p110 beta/p85 alpha, 7.02; in assay [2], 6.54; with NCI-H460, 6.23; in [3], 7.45; in assay [4], 5.78. The pIC50 with A549 was 5.26; with NCI-H1975 it was 5.69; in the assay on T47D, 6.28; in the assay with U-87 MG, 5.47.
In turn, `N#Cc1c(N2CCOCC2)sc(-c2nc[nH]n2)c1-c1ccc(NC(=O)Nc2ccccc2)cc1` had a pIC50 in [3] of 6.94.
As for `Cc1nc(NC(=O)N2CCC[C@H]2C(N)=O)sc1-c1ccnc(C(C)(C)C(F)(F)F)c1` [ALPELISIB], the negative logarithm of the IC50 (pIC50) in [4] is 5.84.
As to `COc1cc(/C=N/NC(=O)Nc2ccc(-c3c(-c4nc[nH]n4)sc(N4CCOCC4)c3C#N)cc2)cc(OC)c1OC`, the pIC50 in [3] was 6.96.
Same read-out and setting: then `N#Cc1c(N2CCOCC2)sc(-c2nc[nH]n2)c1-c1ccc(NC(=O)N/N=C/c2ccc(OC(F)(F)F)cc2)cc1`, with 6.20; and `COc1ccccc1NC(=O)Nc1ccc(-c2c(-c3nc[nH]n3)sc(N3CCOCC3)c2C#N)cc1`, with 6.98.
Take `N#Cc1ccc(-c2c(-c3ncn[nH]3)sc(N3CCOCC3)c2C#N)c(F)c1`: the inhibition turned out to be 86% in assay [5], 65% in assay [6], 73% in assay [7] and 83% in assay [8]. In addition, the pIC50 with NCI-H460 is 6.92; in the assay on A549, 5.45; with NCI-H1975, 6.03; in the assay on T47D, 6.47; in the assay with U-87 MG, 5.64.
With `N#Cc1c(N2CCOCC2)sc(-c2nc[nH]n2)c1-c1ccc(NC(=O)N/N=C/c2cccc(Br)c2)cc1`, the negative-log IC50 (pIC50) in assay [3] was 7.05.
`COc1ccc(/C=N/NC(=O)Nc2ccc(-c3c(-c4nc[nH]n4)sc(N4CCOCC4)c3C#N)cc2)cc1`: the negative-log IC50 (pIC50) in assay [3] is 7.14.
Same read-out and setting: the value for `N#Cc1c(N2CCOCC2)sc(-c2nc[nH]n2)c1-c1ccc(NC(=O)Nc2cccc(Br)c2)cc1` was 6.62; that for `N#Cc1c(N2CCOCC2)sc(-c2nc[nH]n2)c1-c1ccc(NC(=O)Nc2ccc(F)c(Cl)c2)cc1` was 6.39.
Turning to `N#Cc1c(N2CCOCC2)sc(-c2nc[nH]n2)c1-c1ccc(NC(=O)N/N=C/c2ccccc2)cc1`, in assay [3], the negative logarithm of the IC50 (pIC50) is 7.12.
The same measure, in the same setting: then `N#Cc1c(N2CCOCC2)sc(-c2nc[nH]n2)c1-c1ccc(NC(=O)Nc2ccc(C(F)(F)F)cc2)cc1`, with 6.39.
Take `N#Cc1ccc(-c2c(-c3nnc[nH]3)sc(N3CCOCC3)c2C#N)c(F)c1`: the pIC50 was 7.82 in assay [1]; 6.91 on PI3K p110 beta/p85 alpha; 7.22 in assay [2]; 8.27 in assay [3]; 5.39 in assay [4].
Regarding `N#Cc1c(N2CCOCC2)sc(-c2nc[nH]n2)c1-c1ccc(NC(=O)Nc2ccccc2F)cc1`, the pIC50 in assay [1] is 6.48; on PI3K p110 beta/p85 alpha, 7.05; in assay [2], 6.52; in the assay on NCI-H460 it was 6.40; in assay [3], 7.65; in assay [4] it was 5.80. In addition, the pIC50 in the assay on A549 was 5.38; with NCI-H1975, 5.82; with T47D, 6.39; with U-87 MG, 5.40.
The compound `N#Cc1c(N2CCOCC2)sc(-c2nc[nH]n2)c1-c1ccc(NC(=O)Nc2ccc(OC(F)(F)F)cc2)cc1` had a pIC50 in [3] of 6.08.

(Values after ChEMBL document CHEMBL4765307, “Design, synthesis and biological activity of novel 2,3,4,5-tetra-substituted thiophene derivatives as PI3Kα inhibitors with potent antitumor activity” (Eur J Med Chem, 2020).)
